Laboratory results taken from ChEMBL document CHEMBL3271979, “Inhibition of solid tumors by nitrosoureas. 1. Lewis lung carcinoma” (1977).
The source made the active and inactive calls. The rule behind the calls is not given here.

How the values were obtained:
[1] = Antitumor activity against mouse early Lewis lung carcinoma allografted in BDF1 mouse assessed as increase in host life span at 24 mg/kg, ip administered as single dose on 1 or 2 days post-tumor implantation; type: functional; settings: route intraperitoneal
Method in brief: (§1)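 BDF1 mice (C57Blk/6 × DBA/2) implanted sc by trocar with ~40 mg Lewis lung tumor fragments from bacteriologically sterile donor tumors. Single ip dose on day 1 or 2, as a solution or suspension in water (CMC or gum acacia) or saline (HPC or Tween 80). Read-out is […]. Same-dose toxicity controls were run in nontumor-bearing mice.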

[2] = Antitumor activity against mouse early Lewis lung carcinoma allografted in BDF1 mouse assessed as increase in host life span at 36 mg/kg, ip administered as single dose on 1 or 2 days post-tumor implantation; type: functional; settings: route intraperitoneal; method in brief: as §1
[3] = (§2) Antitumor activity against mouse early Lewis lung carcinoma allografted in ip dosed BDF1 mouse assessed as disease cure administered as single dose on 1 or 2 days post-tumor implantation measured for 80 days post-drug treatment; type: functional
Method in brief: (§3)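 BDF1 mice implanted sc by trocar with ~40 mg Lewis lung fragments from sterile donor tumors. A single ip dose was given on day 1 or 2 after implant, in water or saline vehicle. Cures were scored in animals observed for at least 80 days after treatment. Drug-toxicity controls were matched non-tumor-bearing mice monitored for body weight and deaths.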

[4] = Antitumor activity against mouse early Lewis lung carcinoma allografted in BDF1 mouse assessed as time delay in tumor growth at 36 mg/kg, ip administered as single dose on 1 or 2 days post-tumor implantation; type: functional; settings: route intraperitoneal
Method in brief: (§4)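 BDF1 mice (C57Blk/6 × DBA/2) implanted sc by trocar with ~40 mg Lewis lung tumor fragments from bacteriologically sterile donors. A single ip dose was given on day 1 or 2, as a solution or suspension in water or saline with suspending agent, at ≤0.5 ml. Tumors were measured by caliper at least twice weekly, with weight = ab²/2. Delay was taken as the days for the tumor to reach 1 g.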

[5] = Ratio of ED50 for antitumor activity against mouse L1210 cells allografted in ip dosed mouse to LD10 for mouse
[6] = Antitumor activity against mouse advanced Lewis lung carcinoma allografted in BDF1 mouse assessed as increase in host life span at 36 mg/kg, ip administered as single dose on 7th day post-tumor implantation; type: functional; settings: route intraperitoneal
Method in brief: (§5)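 BDF1 mice (C57Blk/6 × DBA/2) implanted sc by trocar with about 40 mg Lewis lung tumor fragments from bacteriologically sterile donors. Advanced-disease groups held tumors of about 400 mg by day 6-7, sized by caliper (w = ab²/2). Single ip injection on day 7, in water or saline vehicle, at or below the LD10 in normal mice. Tumors measured at least twice weekly.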

[7] = Antitumor activity against mouse early Lewis lung carcinoma allografted in BDF1 mouse assessed as time delay in tumor growth at 24 mg/kg, ip administered as single dose on 1 or 2 days post-tumor implantation; type: functional; settings: route intraperitoneal; method in brief: as §4
Mus musculus [8] = assay: Antitumor activity against mouse advanced Lewis lung carcinoma allografted in ip dosed BDF1 mouse assessed as disease cure administered as single dose on day 6 or 7 post-tumor implantation; type: functional, organism-based
Method in brief: (§6)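 BDF1 mice (C57Blk/6 × DBA/2) implanted sc by trocar with Lewis lung tumor fragments of about 40 mg, taken only from bacteriologically sterile donor tumors. Mice bearing tumors of about 400 mg (day 6-7) were selected. Each received a single ip dose on day 7, at or below the LD10 in normal mice. Groups were of 10 mice. Tumor weight was taken from calipers as w = ab²/2, measured at least twice weekly. Matched non-tumor mice served as toxicity controls.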

[9] = Antitumor activity against mouse advanced Lewis lung carcinoma allografted in BDF1 mouse assessed as increase in host life span at 13 mg/kg, ip administered as single dose on 7th day post-tumor implantation; type: functional; settings: route intraperitoneal; method in brief: as §5
Mus musculus [10] = assay: Antitumor activity against mouse advanced Lewis lung carcinoma allografted in ip dosed BDF1 mouse assessed as complete regression of established tumor administered as single dose on day 6 or 7 post-tumor implantation; type: functional, organism-based; method in brief: as §6
Mus musculus [11] = assay: Antitumor activity against mouse early Lewis lung carcinoma allografted in ip dosed BDF1 mouse administered as single dose on 1 or 2 days post-tumor implantation measured for 80 days post-drug treatment; type: functional, organism-based; method in brief: as §3
Mus musculus [12] = assay: Antitumor activity against mouse advanced Lewis lung carcinoma allografted in BDF1 mouse assessed as disease cure at 13 mg/kg, ip administered as single dose on 7th day post-tumor implantation measured for 80 days post-drug treatment; type: functional, organism-based; parameters: dose 13 mg/kg; method in brief: as §5
[13] = Antitumor activity against mouse advanced Lewis lung carcinoma allografted in ip dosed BDF1 mouse assessed as increase in host lifespan administered as single dose on day 6 or 7 post-tumor implantation; type: functional
Method in brief: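 Advanced Lewis lung model: about 40 mg fragments implanted sc by trocar into BDF1 mice, and mice with tumors of about 400 mg (day 6-7) selected. Tumor weight from calipers, w = ab²/2. Agent given as one ip dose in distilled water or physiological saline. Nontumor-bearing mice received matching doses as toxicity controls.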

Mus musculus [14] = assay: as §2; type: functional; method in brief: as §3
Mus musculus [15] = assay: Antitumor activity against mouse advanced Lewis lung carcinoma allografted in BDF1 mouse assessed as complete regression of established tumor at 13 mg/kg, ip administered as single dose on 7th day post-tumor implantation; type: functional, organism-based; parameters: dose 13 mg/kg; method in brief: as §5
Mus musculus [16] = assay: Antitumor activity against mouse advanced Lewis lung carcinoma allografted in BDF1 mouse assessed as disease cure at 55 mg/kg, ip administered as single dose on 7th day post-tumor implantation measured for 80 days post-drug treatment; type: functional, organism-based; parameters: dose 55 mg/kg; method in brief: as §6
[17] = Antitumor activity against mouse advanced Lewis lung carcinoma allografted in BDF1 mouse assessed as increase in host life span at 55 mg/kg, ip administered as single dose on 7th day post-tumor implantation; type: functional; settings: route intraperitoneal; method in brief: as §5
[18] = Antitumor activity against mouse early Lewis lung carcinoma allografted in BDF1 mouse assessed as increase in host life span at 57 mg/kg, ip administered as single dose on 1 or 2 days post-tumor implantation; type: functional; settings: route intraperitoneal; method in brief: as §1
[19] = Antitumor activity against mouse early Lewis lung carcinoma allografted in BDF1 mouse assessed as time delay in tumor growth at 57 mg/kg, ip administered as single dose on 1 or 2 days post-tumor implantation; type: functional; settings: route intraperitoneal; method in brief: as §4
[20] = Antitumor activity against mouse early Lewis lung carcinoma allografted in BDF1 mouse assessed as increase in host life span at 38 mg/kg, ip administered as single dose on 1 or 2 days post-tumor implantation; type: functional; settings: route intraperitoneal; method in brief: as §1
Mus musculus [21] = assay: Antitumor activity against mouse advanced Lewis lung carcinoma allografted in BDF1 mouse assessed as complete regression of established tumor at 55 mg/kg, ip administered as single dose on 7th day post-tumor implantation; type: functional, organism-based; parameters: dose 55 mg/kg; method in brief: as §6
[22] = Antitumor activity against mouse early Lewis lung carcinoma allografted in BDF1 mouse assessed as time delay in tumor growth at 38 mg/kg, ip administered as single dose on 1 or 2 days post-tumor implantation; type: functional; settings: route intraperitoneal; method in brief: as §4

## C[C@H]1CC[C@H](NC(=O)N(CCCl)N=O)CC1
[1]
  ILS at 24 mg/kg: 37%
[2]
  ILS at 36 mg/kg: 44%
[3]
  Activity: >50%
[4]
  Time: 14 days
[5]
  Ratio: 0.4
[6]
  ILS at 36 mg/kg: 46%
[7]
  Time: 6.5 days
Mus musculus [8]
  Activity: Active

## O=NN(CCCl)C(=O)N[C@H]1C(O)O[C@H](CO)[C@@H](O)[C@@H]1O (some centres undefined) [CHLOROZOTOCIN]
[9]
  ILS at 13 mg/kg: 25%
Mus musculus [10]
  inhibition: inactive
Mus musculus [11]
  Activity: inactive
Mus musculus [12]
  Activity: inactive
[13]
  ILS: >25%
Mus musculus [14]
  Activity: inactive
Mus musculus [15]
  inhibition: inactive
[5]
  Ratio: 0.4
Mus musculus [8]
  Activity: inactive

## O=NN(CCCl)C(=O)N[C@H]1CCCC[C@@H]1Cl (relative stereo)
Mus musculus [16]
  Activity: inactive
[17]
  ILS at 55 mg/kg: 18%
Mus musculus [10]
  inhibition: inactive
[18]
  ILS at 57 mg/kg: 38%
[13]
  ILS: >25%
[19]
  Time: 2.5 days
[3]
  Activity: 10%
[20]
  ILS at 38 mg/kg: 43%
Mus musculus [21]
  inhibition: inactive
[5]
  Ratio: 0.6
[22]
  Time: 3.3 days
Mus musculus [8]
  Activity: inactive
